Only a selection was taken, and hits are over-represented in it overall.
HUVEC prolif 384 = inhibitors of HUVEC proliferation, primary screen, cell-based, 384-well. CellTiter-Glo luminescence, 72 h; hits give low values. viability, % at 10 µM (by protocol). 1.1% of 86,000 active;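 active = viability at or below 30%; inactive = viability above 30%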
Fibroblast inh = antiproliferative effect on LL 47 fibroblasts – human, LL 47 cells, CellTiter-Glo luminescence, primary screen | AID 719, 2007 | viability, % at 10 µM | LL 47 human lung fibroblast viability, ATP luminescence; hits give low values | 1.1% of 85,000 active;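 active = viability at or below 50% in the single dose screen; inactive = viability above 50%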;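 also: compound exposure lasted 72 h before the ATP readout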
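Benchmarks: Cell-only wells, no compound | Test system: LL 47 human lung fibroblasts, passage 12 or lower | Input: 1,150 cells/well | Measured by: CellTiter-Glo luminescence measuring cellular ATP | Medium: IMEM, 15% FBS supplement | Schedule: Overnight attachment after seeding, then 72 h compound exposure at 37 °C | Doses: Compound addition at 0.1% DMSO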
bCat KO growth = primary screen for growth suppressors in beta-catenin knockout HCT116 cells (colon tumor, human). 1.5% of 140,000 active. HCT116 beta-catenin knockout viability, CellTiter-Glo, 60 h; hits give low values. viability, % at 10 µM;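 active = viability at or under a set limit, the compound median less 4 SD, cut at about 6% in these data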
HCT116 PTEN-null = growth suppression of PTEN-null HCT116, primary screen, cell-based, CellTiter-Glo | HCT116 PTEN-null viability, 60 h; hits give low values | viability, % at 10 µM | 1.2% of 140,000 active;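 active = viability at or below a set limit, 4 SD under the median of all tested compounds, cut at about 3.7% in these data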;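 also: PTEN knockout HCT116 line with beta catenin targeted HCT116 as companion control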
H69AR inhibit = proliferation blockers of H69AR lung cancer cells, primary screen, cell-based, human, 86K library; H69AR lung tumor viability, ATP luminescence, 72 h; hits give low values; viability, % at 10 µM; 6% of 85,000 active; AID 598, 2007;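 active = viability at or below 40%; inactive = viability above 40%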;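 also: multidrug resistant small cell line overexpressing MRP-1 efflux transporter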
A number is an active result; i = inactive; nt = no result given.

SMILES | HUVEC prolif 384 | Fibroblast inh | bCat KO growth | HCT116 PTEN-null | H69AR inhibit
CC1CCCCC1NC(=O)c1ccc2c(c1)[nH]c(=O)n2C1CCCC1 (stereo unspecified) | i | i | i | i | 21
CC1CCc2c(sc3nc(SCC(=O)NCc4ccco4)nc(N)c23)C1 (stereo unspecified) | i | i | i | i | 35.2
O=C(c1ccc(Cl)cc1)N1CCC(O)(CSc2ccc(Cl)cc2Cl)CC1 | nt | nt | i | i | nt
CCOC(=O)c1c(NC(=O)COc2cccc3c2CCN(C)C3=O)sc2c1CCC2 | nt | nt | i | i | nt
O=C(NCC1CCCO1)C1CCN(S(=O)(=O)N2CCCC2)CC1 (stereo unspecified) | i | nt | i | i | i
O=C1Nc2ccccc2N(O)N1c1ccc(S(=O)(=O)N2CCCCCC2)cc1 | nt | nt | i | i | nt
COc1cc(-c2nnc(Sc3ccc(C(F)(F)F)cc3[N+](=O)[O-])o2)cc(OC)c1OC | i | i | i | i | 1.0
O=C(c1ccc(-c2nnc(Nc3ccccc3)c3ccccc23)cc1)N1C[C@H]2C[C@H](C1)c1cccc(=O)n1C2 | i | i | i | i | i
CCn1ncc(C2=NOC(C(=O)NCC(C)C)C2)c1C (stereo unspecified) | i | i | i | i | i
Cc1[nH]n(-c2ccc([N+](=O)[O-])cc2)c(=O)c1C=NCCN1CCN(C(=O)c2ccc(Br)cc2)CC1 | i | i | i | i | 40
COc1ccc(-n2c(CNc3ccc(C)cc3)nnc2SCC(=O)Nc2nc(-c3ccccc3)cs2)cc1 | nt | nt | 0.8 | 0.4 | nt
COc1ccc(NC(=O)/C(=C/c2cccnc2)NC(=O)c2cccs2)cc1 | nt | nt | i | i | nt
CCOC(=O)c1cc(-c2ccccc2)sc1NC(=O)CC(C)C | nt | nt | i | i | nt
O=C1/C(=C/c2ccc([N+](=O)[O-])cc2)C=C(c2ccccc2)N1c1ccc(O)cc1 | 9.9 | i | 2.2 | 2.2 | 26
COc1ccc(Br)cc1C(=O)Nc1cccc(-c2nnc(-c3ccco3)o2)c1 | i | i | nt | nt | 8.6
O=C(/C=C/c1ccco1)NC(=S)Nc1cc(-c2nc3ccccc3s2)ccc1Cl | nt | nt | 2.6 | 1.6 | nt
CCOc1ccc2nc(NC(=O)CN3CCC(n4nnc5cc(C(F)(F)F)ccc54)CC3)sc2c1 | i | i | i | i | 37.8
O=C(CSc1nnc2scc(-c3ccccc3)n12)Nc1nsc(-c2ccccc2)n1 | i | i | i | i | 38
CN(C)CCN(C(=O)/C=C/c1cccs1)c1nc2c(F)cc(F)cc2s1 | nt | nt | 1.6 | 2.0 | nt
CCOc1cc(-c2noc(N)c2C(=O)OC)cc(OCC)c1OCC | i | i | i | i | 23
CCOc1ccc(NC(=O)CSc2nc(C)c3c(c2C#N)CCCC3)cc1 | i | i | i | i | i
O=C(Nc1ccc(-c2noc(COc3ccccc3Cl)n2)cc1)c1ccco1 | i | i | i | i | 29
CCOC(=O)Cc1csc(N/C(=N/S(=O)(=O)c2cc(Br)ccc2OCC)c2ccccc2)n1 | nt | nt | i | i | nt
NC(=S)N/N=C\c1ccc(-c2cccc(Cl)c2Cl)o1 | 22 | i | i | i | i
CCCc1cc(=O)[nH]c(/N=C(/NC(=O)c2ccccc2)Nc2ccc3c(c2)OCCO3)n1 | i | i | nt | nt | 32
SMILES | HUVEC prolif 384 | Fibroblast inh | bCat KO growth | HCT116 PTEN-null | H69AR inhibit
CCOc1cc2c(cc1C(C)(C)C)NC(=O)CS2 | i | i | i | i | 37
Cc1ccc2nc(NNC(=O)c3ccc(S(=O)(=O)N4CCc5ccccc5C4)cc3)sc2c1 | nt | nt | 3.8 | i | nt
CCn1cc(C(=O)NCCc2ccccc2)c(=O)c2cc(F)c(N3CCN(C)CC3)cc21 | 17 | i | i | i | i
CCCCOC(=O)n1c(=O)oc2ccccc21 | i | i | i | i | i
NC(=O)c1c(NC(=O)c2cc3ccccc3o2)sc2c1CCC2 | i | i | i | i | 24
Cc1noc(C)c1CSc1nc2ccccc2c(=O)n1-c1ccccc1 | i | i | i | i | 17.3
CN1C(=O)/C(=C2\SC(N3CCCCCC3)=NC2=O)c2ccccc21 | i | i | i | nt | i
COc1ccc(CNC(=O)CSCc2ccccc2Cl)cc1 | nt | nt | i | i | nt
Cc1ccc(S(=O)(=O)Nc2ccc(C(=O)OCC(=O)N(CCC#N)c3ccccc3)cc2)cc1C | nt | nt | i | i | nt
CCCN1C(=O)/C(=C2\SC(N3CCCCC3)=NC2=O)c2ccccc21 | i | nt | i | i | 19
Fc1cccc(Cl)c1Cn1nnc(-c2ccc3c(c2)OCO3)n1 | i | i | i | i | i

High-throughput results (PubChem BioAssay)
